Experimental data: ChEMBL document CHEMBL1122411 (J Med Chem, 1983)

How the values were obtained:
[1] = tested on: Mus musculus; assay: Toxicity in mice after 12-16 days at a dose of 20 mg/kg/day; value is 14/9; assay type: functional
[2] = tested on: Mus musculus; assay: Toxicity in mice after 8-17 days at a dose of 4 mg/kg/day; value is 11/8.5; assay type: functional
[3] = species: Mus musculus; assay: Percentage increase in life span after 12-22 days; assay type: functional
Method in brief: (§1)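 Male B6D2F1J mice (20–25 g), randomized after i.p. inoculation with 10^5 L1210 ascitic leukemia cells on day 0. Drug in water, pH 7.5–8.0, given i.p. on a q2d×5, qd×9 (from day 1) or b.i.d.×10 schedule; 5 mice per group. %ILS = [(T/C) − 1]100 from median survival days of treated versus control mice. Range is survival days.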

[4] = tested on: L1210; assay: cytotoxicity against L1210 cells; assay type: functional; settings: Mus musculus, read-out: ID50 (the source's name)
[5] = tested on: Mus musculus; assay: Weight change on day 7 in L1210 Lymphoid Leukemia in mice at a dose of 40 mg/kg/day (qdx9); assay type: functional
Method in brief: (§2)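 Male B6D2F1J mice (20–25 g) were inoculated i.p. with 10⁵ L1210 ascites cells on day 0 and randomized into groups of 5. Drug in water at pH 7.5–8.0 was given i.p. daily for 9 days (qd×9) from day 1. Animals were weighed after 7 days, and the % body-weight change was recorded under a standard NCI protocol.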

[6] = species: Mus musculus; assay: Percentage increase in life span after 9-11 days; assay type: functional; method in brief: as §1
[7] = molecular target: T1, Dihydrofolate reductase (Mus musculus) (UniProt P00375); assay: Binding affinity to Dihydrofolate reductase of L1210 cell line using [H]MTX as radioligand; assay type: cell-based
T1 sequence (whole entry): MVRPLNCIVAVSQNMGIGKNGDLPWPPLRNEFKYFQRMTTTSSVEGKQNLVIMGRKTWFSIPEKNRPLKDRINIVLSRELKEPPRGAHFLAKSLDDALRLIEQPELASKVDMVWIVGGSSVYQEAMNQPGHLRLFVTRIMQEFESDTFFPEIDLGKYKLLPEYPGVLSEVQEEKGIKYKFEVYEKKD
Method in brief: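 Competitive [³H]MTX binding to dihydrofolate reductase from L1210 leukemia. Ascites cells from tumor-bearing mice were washed and lysed before use. The assay ran at 37 °C in 0.1 M potassium phosphate, pH 6.8. ID₅₀ was read as inhibition of radioligand binding, with MTX included in each experiment.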

[8] = tested on: Mus musculus; assay: Toxicity in mice after 12-20 days at a dose of 40 mg/kg/day; value is 14/9; assay type: functional
[9] = Tested for substrate activity of compound for Carboxypeptidase G1 (exp 2)
Method in brief: (§3)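 Cleavage by carboxypeptidase G₁ was followed as the A320 change on release of the pteroate. Conditions were 37 °C in 0.05 M potassium phosphate, pH 6.7, with 100 μM ZnSO₄. Enzyme was diluted in 1% BSA to give ΔA320 of 0.02–0.2/min. Km and Vmax came from Lineweaver-Burk plots. Ki came from competitive runs varying analogue against fixed MTX, or vice versa.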

[10] = tested on: Mus musculus; assay: Weight change on day 7 in L1210 Lymphoid Leukemia in mice at a dose of 20 mg/kg/day (qdx9); assay type: functional
Method in brief: (§4)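 Male B6D2F₁J mice (20–25 g) bearing ip L1210 ascites (10⁵ cells, day 0) were used, 5 per group. Drug was given ip in water at pH 7.5–8.0 from day 1 on q2d×5, qd×9 or b.i.d.×10 schedules. Animals were weighed after 7 days and percent weight change recorded.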

[11] = molecular target: Dihydrofolate reductase (Lactobacillus casei) (UniProt P00381); settings: Lacticaseibacillus casei
Dihydrofolate reductase (Lactobacillus casei), sequence (P00381 whole entry): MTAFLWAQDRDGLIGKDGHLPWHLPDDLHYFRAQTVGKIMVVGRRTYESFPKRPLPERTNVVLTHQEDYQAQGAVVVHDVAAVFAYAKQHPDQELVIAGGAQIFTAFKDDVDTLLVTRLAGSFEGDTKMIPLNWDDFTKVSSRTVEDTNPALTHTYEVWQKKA

[12] = species: Mus musculus; assay: Percentage increase in life span after 12-19 days; assay type: functional; method in brief: as §1
[13] = tested on: Mus musculus; assay: Toxicity in mice after 9-11 days at a dose of 2 mg/kg/day; value is 10/8.5; assay type: functional
[14] = tested on: Mus musculus; assay: Toxicity in mice after 10-24 days at a dose of 15 mg/kg/day; value is 21/9; assay type: functional
[15] = tested on: Mus musculus; assay: Weight change on day 7 in L1210 Lymphoid Leukemia in mice at a dose of 60 mg/kg/day (qdx9); assay type: functional; method in brief: as §2
[16] = tested on: Mus musculus; assay: Weight change on day 7 in L1210 Lymphoid Leukemia in mice at a dose of 8 mg/kg/day (qdx9); assay type: functional; method in brief: as §2
[17] = species: Mus musculus; assay: Percentage increase in life span after 9-24 days; assay type: functional; method in brief: as §1
[18] = tested on: Mus musculus; assay: Weight change on day 7 in L1210 Lymphoid Leukemia in mice at a dose of 4 mg/kg/day (qdx9); assay type: functional; method in brief: as §2
[19] = tested on: Mus musculus; assay: Toxicity in mice after 17-19 days at a dose of 40 mg/kg/day; value is 18/9; assay type: functional
[20] = species: Mus musculus; assay: Percentage increase in life span after 16-18 days; assay type: functional; method in brief: as §1
[21] = species: Mus musculus; assay: Percentage increase in life span after 17-19 days; assay type: functional; method in brief: as §1
[22] = species: Mus musculus; assay: Percentage increase in life span after 8-17 days; assay type: functional; method in brief: as §1
[23] = species: Mus musculus; assay: (§5) Percentage increase in life span after 12-20 days; assay type: functional; method in brief: as §1
[24] = tested on: Mus musculus; assay: Weight change on day 7 in L1210 Lymphoid Leukemia in mice at a dose of 12 mg/kg/day (b.i.d. x10); assay type: functional; method in brief: as §4
[25] = tested on: Mus musculus; assay: Toxicity in mice after 9-24 days at a dose of 12 mg/kg/day; value is 18/9; assay type: functional
[26] = tested on: Mus musculus; assay: Toxicity in mice after 12-22 days at a dose of 60 mg/kg/day; value is 21/9; assay type: functional
[27] = tested on: Mus musculus; assay: Weight change on day 7 in L1210 Lymphoid Leukemia in mice at a dose of 15 mg/kg/day (b.i.d. x10); assay type: functional; method in brief: as §4
[28] = tested on: Mus musculus; assay: Toxicity in mice after 12-20 days at a dose of 20 mg/kg/day; value is 13/9; assay type: functional
[29] = tested on: Mus musculus; assay: Weight change on day 7 in L1210 Lymphoid Leukemia in mice at a dose of 9 mg/kg/day (b.i.d. x10); assay type: functional
Method in brief: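 L1210 ascitic leukemia was implanted i.p. (10⁵ cells, day 0) in male B6D2F1J mice of 20–25 g, 5 per group. Dosing was b.i.d.×10, except that on days 5 and 6 a single double-dose injection was given. The % weight change was recorded at day 7.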

[30] = tested on: Mus musculus; assay: Weight change on day 7 in L1210 Lymphoid Leukemia in mice at a dose of 2 mg/kg/day (qdx9); assay type: functional; method in brief: as §4
[31] = molecular target: T1, Dihydrofolate reductase (Mus musculus)
[32] = Tested for substrate activity of compound for Carboxypeptidase G1; parameters: species or system Mus musculus; method in brief: as §3
[33] = tested on: Carboxypeptidase G1 (Pseudomonas); assay: Tested for substrate activity of compound for Carboxypeptidase G1
[34] = species: Mus musculus; assay: Percentage increase in life span after 10-24 days; assay type: functional; method in brief: as §1
[35] = species: Mus musculus; assay: as §5; assay type: functional; method in brief: as §1; remark: listed apart in the source
[36] = tested on: Mus musculus; assay: Toxicity in mice after 16-18 days at a dose of 9 mg/kg/day; value is 17/9; assay type: functional
[37] = tested on: Mus musculus; assay: Toxicity in mice after 12-19 days at a dose of 8 mg/kg/day; value is 12/8.5; assay type: functional
[38] = molecular target: Dihydrofolate reductase (Lactobacillus casei) (UniProt P00381); settings: Lacticaseibacillus casei; remark: listed apart in the source
[39] = species: Mus musculus; assay: Percentage increase in life span after 12-16 days; assay type: functional; method in brief: as §1
[40] = molecular target: T1, Dihydrofolate reductase (Mus musculus); assay: Binding affinity to Dihydrofolate reductase of L1210/R71 using spectrophotometric assay
Method in brief: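 The enzyme was isolated from MTX-resistant L1210/R71 cultured cells and purified on MTX-agarose. The assay measured ΔA340 at 22 °C in 0.1 M Tris, pH 7.0, with 62 nM enzyme. Enzyme was preincubated 2 min with inhibitor and NADPH, and dihydrofolate was then added to start the reaction. ID₅₀ determined.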

Compound: CN(Cc1cnc2nc(N)nc(N)c2n1)c1ccc(C(=O)NC(CCCC(=O)O)C(=O)O)cc1 (stereo unspecified)
- T/C [1]: 14
- T/C [2]: 11
- ILS [3]: 133%
- IC50 [4]: 30 nM
- Weight change [5]: 2%
- ILS [6]: 18%
- ID50 [7]: 1.4 nM
- T/C [8]: 14
- Ki [9]: 3220 nM
- Weight change [10]: 7%
- ID50 [11]: 12 nM
- ILS [12]: 41%
- T/C [13]: 10
- T/C [14]: 21
- Weight change [15]: -6%
- Weight change [16]: 2%
- ILS [17]: 100%
- Weight change [18]: 7%
- T/C [19]: 18
- ILS [20]: 89%
- ILS [21]: 100%
- ILS [22]: 29%
- ILS [23]: 55%
- Weight change [24]: -3%
- T/C [25]: 18
- T/C [26]: 21
- Weight change [27]: -7%
- T/C [28]: 13
- Weight change [29]: -3%
- Weight change [30]: 10%
- ID50 [31]: 6.7 nM
- Ki [32]: 2770 nM
- Km [33]: 196 µM
- Vmax [33]: 0.124 min⁻¹
- ILS [34]: 133%
- ILS [35]: 44%
- T/C [36]: 17
- T/C [37]: 12
- ID50 [38]: 6.9 nM
- ILS [39]: 56%
- ID50 [40]: 39 nM
